Experimental findings from ChEMBL document CHEMBL4368920, “Discovery of 2,4-diamino-5-cyanopyrimidine derivatives as protein kinase C theta inhibitors with mitigated time-dependent drug-drug interactions” (Bioorg Med Chem, 2019) are described below.

One may read the solubility as the dissolved amount per volume that the medium holds. A higher solubility goes with a readily soluble substance. As a reminder, the IC50 is the point on the concentration scale where inhibition reaches its midpoint. The AUC(0-t) is the area under the concentration-time curve up to a stated or last time point. High values mean more exposure, low ones less exposure. What is called Tmax is the time at which the peak concentration occurs. As a reminder, the clearance is the volume of plasma or blood freed of the substance per unit of time. Read a low clearance as inefficient removal. As usually defined, the Cmax is the maximum level reached in the sampled fluid or tissue. The term bioavailability denotes dose-corrected exposure relative to a reference, in per cent. Low values mean little systemic uptake, high ones much systemic uptake.

A short description of data set [1]: Aqueous solubility of the compound at pH 6.8 at 130 uM after 20 hrs by HPLC analysis. The format is physicochemical. Particulars: aqueous solution. In short, it runs like this:
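DMSO stock diluted to 130 μM with pH 6.8 aqueous buffer. Incubated 20 h at 25 °C, precipitate removed by filtration, filtrate concentration measured by HPLC.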

In a further data set the target is CYP3A4 (Homo sapiens, UniProt P08684). The experiment in a line: Time-dependent inhibition of CYP3A4 in human liver microsomes assessed as residual activity at 5 uM using midazolam as substrate preincubated for 30 mins followed by substrate addition and measured after 20 mins in presence of NADPH by LC-MS/MS analysis relative to control. The format is ADME. The conditions noted are these: probe midazolam, read-out: Activity. In short, it runs like this: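 Human liver microsomes at 0.1 mg/mL in 100 mM potassium sodium phosphate (pH 7.4) with 1 mM NADPH and 0.1 mM EDTA, compound at 5 μM. Midazolam added either with no preincubation or after 30 min preincubation at 37 °C. Reaction run 20 min at 37 °C and stopped with acetonitrile. Residual activity is 30-min activity as a percentage of 0-min activity.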
Chain of CYP3A4 (P08684 whole entry): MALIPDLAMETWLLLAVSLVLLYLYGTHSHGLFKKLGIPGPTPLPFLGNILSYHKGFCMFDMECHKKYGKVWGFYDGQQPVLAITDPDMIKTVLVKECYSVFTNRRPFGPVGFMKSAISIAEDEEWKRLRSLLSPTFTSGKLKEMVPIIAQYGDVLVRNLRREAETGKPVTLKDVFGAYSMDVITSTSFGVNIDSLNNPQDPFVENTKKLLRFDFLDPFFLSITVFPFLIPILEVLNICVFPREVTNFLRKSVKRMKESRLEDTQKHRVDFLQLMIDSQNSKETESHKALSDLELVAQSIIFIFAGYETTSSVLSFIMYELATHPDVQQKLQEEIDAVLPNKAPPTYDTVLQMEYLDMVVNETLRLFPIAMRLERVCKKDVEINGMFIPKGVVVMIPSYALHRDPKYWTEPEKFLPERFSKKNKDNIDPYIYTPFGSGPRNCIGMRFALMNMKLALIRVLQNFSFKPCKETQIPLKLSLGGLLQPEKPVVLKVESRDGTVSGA
A general note: Liver microsomes are vesicles of endoplasmic reticulum, rich in cytochrome P450 enzymes.

The target of data set [2] is T1, Protein kinase C theta type (Homo sapiens, UniProt Q04759). The experiment in a line: Inhibition of PKCtheta in human Jurkat cells assessed as reduction in IL2 production after 14 hrs by luciferase reporter gene assay. The format is cell-based. In short, it runs like this: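 Jurkat cells transiently transfected with a pGL3-IL2 promoter firefly luciferase plasmid. Stimulated with anti-CD3 plus anti-CD28 antibodies in the presence of compound for 14 h, then luciferase substrate added. IC50 from duplicates in one experiment.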
T1 sequence (Q04759 whole entry): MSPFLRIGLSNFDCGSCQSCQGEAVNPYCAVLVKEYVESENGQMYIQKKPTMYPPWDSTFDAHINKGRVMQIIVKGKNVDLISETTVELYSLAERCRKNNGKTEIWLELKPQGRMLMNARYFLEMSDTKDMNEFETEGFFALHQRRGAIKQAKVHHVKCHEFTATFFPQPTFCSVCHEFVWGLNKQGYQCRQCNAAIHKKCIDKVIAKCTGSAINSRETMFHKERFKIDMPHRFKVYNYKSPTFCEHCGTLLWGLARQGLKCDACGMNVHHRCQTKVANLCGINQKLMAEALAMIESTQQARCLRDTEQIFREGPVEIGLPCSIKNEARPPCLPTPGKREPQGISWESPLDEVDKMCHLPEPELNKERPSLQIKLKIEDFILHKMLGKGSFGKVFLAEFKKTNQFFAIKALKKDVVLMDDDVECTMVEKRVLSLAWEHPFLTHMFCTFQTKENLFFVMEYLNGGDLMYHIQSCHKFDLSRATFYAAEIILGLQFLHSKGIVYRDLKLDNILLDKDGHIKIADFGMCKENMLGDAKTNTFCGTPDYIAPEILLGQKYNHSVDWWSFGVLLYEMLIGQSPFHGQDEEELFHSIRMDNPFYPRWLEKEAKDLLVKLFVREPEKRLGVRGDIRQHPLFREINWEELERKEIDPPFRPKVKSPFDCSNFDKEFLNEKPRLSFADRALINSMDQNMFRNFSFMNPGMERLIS
In general terms: Reporter assays use an easily measured gene product as a stand-in for the process of interest.

For data set [3], the target named is T1, Protein kinase C theta type. The experiment in a line: Inhibition of recombinant human full length PKCtheta using biotin-labelled STK substrate-1 as substrate after 60 mins by fluorescence assay.
Another data set relates to Rattus norvegicus. The experiment in a line: Immunosuppressive activity in Lewis rat transplanted with ACI rat cardiac tissue assessed as reduction in graft rejection by measuring mean survival days at 1 mg/kg, po administered for 14 consecutive days co-treated with tacrolimus (reference value: 7 days). Type of data set: functional. In short, it runs like this:
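ACI donor hearts into Lewis recipients, abdominal vascularized heterotopic transplant under aseptic conditions; pentobarbital 40 mg/kg i.p. anaesthesia. Agent in propylene glycol, given orally with tacrolimus (0.02 mg/kg) for 14 consecutive days starting on operation day. Graft survival recorded per animal and median survival time reported (n = 9).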

Data set [4] is described as follows: AUC (0 to 24 hrs) in Sprague-Dawley rat at 1 mg/kg, iv by LC-MS/MS analysis. Type of data set: ADME, organism-based. Set-up: time < 24 hr, dose 1 mg/kg, route intravenous. The conditions noted are these: in vivo. The method, boiled down:
(§1)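 Female SD rats, 1 mg/kg given as a single i.v. or oral dose in DMF/propylene glycol/1N HCl/saline (25/25/0.2/49.8). Blood sampled at multiple times up to 24 h. Unchanged compound in plasma measured by LC-MS/MS. Parameters derived by noncompartmental analysis. F taken as the AUC ratio of oral to i.v. dosing. Each value is the mean of three animals.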

Data set [5] in a line: Volume of distribution at steady state in Sprague-Dawley rat at 1 mg/kg, iv by LC-MS/MS analysis. Type of data set: ADME, organism-based. The conditions noted are these: in vivo, read-out: Vdss. In short, it runs like this:
as §1

A short description of data set [6]: Tmax in Sprague-Dawley rat at 1 mg/kg, po by LC-MS/MS analysis. The format is ADME, organism-based. The conditions noted are these: in vivo. The method, boiled down:
as §1

A short description of data set [7]: AUC (0 to 24 hrs) in Sprague-Dawley rat at 1 mg/kg, po by LC-MS/MS analysis. Type of data set: ADME, organism-based. The arrangement: time < 24 hr, dose 1 mg/kg, route oral. Particulars: in vivo. The method, boiled down:
as §1

The nature of data set [8]: Elimination half life in Sprague-Dawley rat at 1 mg/kg, iv by LC-MS/MS analysis. The format is ADME, organism-based. The conditions noted are these: in vivo, read-out: beta t1/2 (converted). In short, it runs like this: as §1
Data set [9] in a line: Total clearance in Sprague-Dawley rat at 1 mg/kg, iv by LC-MS/MS analysis. The format is ADME, organism-based. The conditions noted are these: in vivo. In short, it runs like this: as §1
Data set [10] can be described thus: Cmax in Sprague-Dawley rat at 1 mg/kg, po by LC-MS/MS analysis. Set-up: dose 1 mg/kg, route oral. The format is ADME, organism-based. Particulars: in vivo. In short, it runs like this: as §1
Data set [11] in a line: Oral bioavailability in Sprague-Dawley rat at 1 mg/kg by LC-MS/MS analysis. Type of data set: ADME, organism-based. The conditions noted are these: in vivo. In short, it runs like this:
as §1

Converted amounts (≈) assume the structure as drawn. Where only a bound is given, the exact number is not on record here.

On to `CC(C)Oc1ncccc1CNc1ncc(C#N)c(NCC23CC4CC(C2)C(NC[C@H]2CC[C@H](O)CC2)C(C4)C3)n1` (stereo not given in full), for which the solubility at 20 h, 130 µM in data set [1] was greater than 100 µM. The activity at 20 min, 5 µM on CYP3A4 is 87%. In addition, the half-inhibitory concentration (IC50) in data set [2] was 18 nM; in data set [3], 0.59 nM.
In data set [1], `COc1ncccc1CNc1ncc(C#N)c(NCC23CC4CC(C2)C(NC[C@H]2CC[C@H](O)CC2)C(C4)C3)n1` (stereo not given in full) returned a solubility at 20 h, 130 µM greater than 50 µM. In addition, the activity at 20 min, 5 µM on CYP3A4 is 94%. For the same molecule, the concentration for half-maximal inhibition (IC50) in data set [2] turned out to be 43 nM; in data set [3], 1.9 nM.
`COc1nnccc1CNc1ncc(C#N)c(NCC23CC4CC(C2)C(NC[C@H]2CC[C@H](O)CC2)C(C4)C3)n1` (stereo not given in full) returned a solubility at 20 h, 130 µM in [1] greater than 100 µM. The IC50 in data set [3] is greater than 100 nM.
Turning to `CC(C)NC1C2CC3CC1CC(CNc1nc(NCc4ccccc4OC(F)(F)F)ncc1C#N)(C3)C2` (stereo not given), the activity at 20 min, 5 µM on CYP3A4 turned out to be 29%. In addition, the IC50 in data set [3] is less than 1 nM.
On to `N#Cc1cnc(NCc2ccccc2Cl)nc1NCC12CC3CC(C1)C(NC[C@H]1CC[C@H](O)CC1)C(C3)C2` (stereo not given in full), for which the solubility at 20 h, 130 µM in [1] was 1.1 µM (≈ 0.589 µg/mL). Further, the activity at 20 min, 5 µM on CYP3A4 worked out at 77%. Also, the IC50 in data set [2] was determined as 22 nM; in data set [3] it was 1.4 nM.
In the same order, the values of `CSc1ccccc1CNc1ncc(C#N)c(NCC23CC4CC(C2)C(NC[C@H]2CC[C@H](O)CC2)C(C4)C3)n1` (stereo not given in full) are 45 µM (≈ 24.6 µg/mL), 92%, 16 nM and 0.94 nM.
In the same order, the values of `CCSc1ncccc1CNc1ncc(C#N)c(NCC23CC4CC(C2)C(NC[C@H]2CC[C@H](O)CC2)C(C4)C3)n1` (stereo not given in full) are 16 µM (≈ 8.99 µg/mL), 80%, less than 3 nM and 0.46 nM.
For `N#Cc1cnc(NCc2ccccc2OC(F)(F)F)nc1NCC12CC3CC(C1)C(NCCO)C(C3)C2` (stereo not given), the activity at 20 min, 5 µM on CYP3A4 turned out to be 36%. Besides, the IC50 in data set [3] was 0.7 nM.
In the same order, the values of `N#Cc1cnc(NCc2ccccc2OC(F)(F)F)nc1NCC12CC3CC(C1)C(N[C@H]1CC[C@@H](O)CC1)C(C3)C2` (stereo not given in full) are 43% and 0.66 nM.
In the same order, the values of `N#Cc1cnc(NCc2ccccc2OC(F)(F)F)nc1NCC12CC3CC(C1)C(N[C@H]1CC[C@H](O)CC1)C(C3)C2` (stereo not given in full) are 64% and 0.38 nM.
In the same order, the values of `N#Cc1cnc(NCc2ccccc2OC(F)(F)F)nc1NCC12CC3CC(C1)C(NC1CCOCC1)C(C3)C2` (stereo not given) are 41% and less than 1 nM.
Consider `CC(C)Sc1ncccc1CNc1ncc(C#N)c(NCC23CC4CC(C2)C(NC[C@H]2CC[C@H](O)CC2)C(C4)C3)n1` (stereo not given in full), for which, in data set [1], the solubility at 20 h, 130 µM is less than 1 µM. Moreover, the activity at 20 min, 5 µM at CYP3A4 came to 66%. The IC50 in [2] was 3 nM; in data set [3], 0.23 nM.
Turning to `CSc1ncccc1CNc1ncc(C#N)c(NCC23CC4CC(C2)C(NC[C@H]2CC[C@H](O)CC2)C(C4)C3)n1` (stereo not given in full), the solubility at 20 h, 130 µM in data set [1] was greater than 50 µM. Moreover, the MSD with Rattus norvegicus was determined as 20 days. The AUC(0-t) at 24 h in data set [4] was found to be 248 ng·h/mL; in data set [7] it was 145 ng·h/mL. In addition, the Vd in data set [5] is 12.9 L/kg. In data set [6], the Tmax stood at 3.33 h. For the same molecule, the half-life in [8] is 3.97 h. Also, the activity at 20 min, 5 µM on CYP3A4 was 98%. The clearance in [9] came out at 66.7 mL/min/kg. For the same molecule, in [10], the highest level (Cmax) was 12.4 ng/mL. This molecule also registered a bioavailability in data set [11] of 58.3%. In addition, the results for the 50% inhibitory concentration (IC50) in data set [2] and in data set [3] were 10 nM and 0.44 nM, respectively.
Take `N#Cc1cnc(NCc2ccccc2OC(F)(F)F)nc1NCC12CC3CC(C1)C(N[C@H]1CC[C@H](N)CC1)C(C3)C2` (stereo not given in full): at CYP3A4, the activity at 20 min, 5 µM is 59%. In addition, in data set [3], the IC50 came out at 0.1 nM.
The molecule `N#Cc1cnc(NCc2ccccc2OC(F)(F)F)nc1NCC12CC3CC(C1)C(NC[C@H]1CC[C@H](O)CC1)C(C3)C2` (stereo not given in full) yielded a solubility at 20 h, 130 µM in [1] of less than 1 µM. Also, at CYP3A4, the activity at 20 min, 5 µM stood at 70%. Besides, the IC50 in data set [2] is 11 nM; in data set [3], 0.42 nM.
`CS(=O)(=O)c1ncccc1CNc1ncc(C#N)c(NCC23CC4CC(C2)C(NC[C@H]2CC[C@H](O)CC2)C(C4)C3)n1` (stereo not given in full) returned a solubility at 20 h, 130 µM in data set [1] greater than 100 µM. In data set [2], the IC50 was found to be 140 nM.
Regarding `N#Cc1cnc(NCc2ccccc2OC(F)(F)F)nc1NCC12CC3CC(C1)C(NC1CCCCC1)C(C3)C2` (stereo not given), the activity at 20 min, 5 µM on CYP3A4 was determined as 43%. The IC50 in [3] came out at 1.9 nM.
`C[S+]([O-])c1ncccc1CNc1ncc(C#N)c(NCC23CC4CC(C2)C(NC[C@H]2CC[C@H](O)CC2)C(C4)C3)n1` (stereo not given in full): the solubility at 20 h, 130 µM in data set [1] is greater than 100 µM. Besides, the IC50 in [2] came to 170 nM; in data set [3], 32 nM.
As to `N#Cc1cnc(NCc2ccccc2C(F)(F)F)nc1NCC12CC3CC(C1)C(NC[C@H]1CC[C@H](O)CC1)C(C3)C2` (stereo not given in full), the activity at 20 min, 5 µM at CYP3A4 worked out at 63%. For the same molecule, the IC50 in data set [2] worked out at 17 nM; in [3] it was 0.57 nM.
